Screening data (PubChem BioAssay)
The full list was thinned out, with hits kept by preference.
PGC1a Ac signal: raises PGC1a acetylation signal in U2OS cells; 350,000 compounds, 0.21% hits; activation, % at 15.6 µM; U2OS PGC1a acetylation AlphaScreen, overnight;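 active means every replicate reaching activation of at least 50%, whatever the mean replicate activation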;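 further: hits raise the AlphaScreen acetylation signal above neutral controls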
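System: flag-PGC1a/GCN5 U2OS cells / Input: 7000 cells/well / Compound: single test concentration per compound / Incubation: overnight compound treatment, 37 °C / Technique: AlphaScreen on lysates with anti-acetyl-lysine antibody, acceptor and donor beads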
Active calls of the source: *.

SMILES	PGC1a Ac signal
NCc1cccc(-n2cccn2)c1	-54
COc1ccc(NC(=O)N[C@@H]2CC[C@H](CCn3cc(-c4ccccc4F)nn3)O[C@H]2CO)cc1	-62
COc1ccc(OC)c(N(CC(=O)Nc2ccccc2)S(C)(=O)=O)c1	-43
Cc1noc(C)c1NC(=O)Nc1ccc2c(c1)C(=O)N([C@@H](C)CO)C[C@@H](C)[C@@H](CN(C)CC1CCCCC1)OCCCC[C@H](C)O2	-55
CC1=C(C(=O)OCc2ccc3c(c2)OCO3)C(c2ccc(Cl)cc2)NC(=O)N1 (configuration not stated)	-43
C[C@@H]1CN([C@@H](C)CO)C(=O)c2cccc(NC(=O)C3CCCCC3)c2O[C@@H]1CN(C)CC1CCCCC1	-44
CN(C)C(=O)C[C@H]1C[C@@H]2c3cc(NC(=O)C4CCOCC4)ccc3O[C@@H]2[C@H](CO)O1	-41
COc1ccc(CC2C(=O)NC(C)C(=O)N(C)C3Cc4ccc(cc4)Oc4cc(ccc4O)CC(C(=O)NC(C)C(=O)NC(C)C(=O)N2C)N(C)C3=O)cc1 (configuration not stated)	-70
CN1C[C@H](C(=O)N[C@]2(C)O[C@@]3(O)[C@@H]4CCCN4C(=O)[C@H](Cc4ccccc4)N3C2=O)CC2c3cccc4[nH]cc(c34)C[C@H]21 (some centres not stated)	-43
CCOc1ccc(CN2CCNC(=O)C2CC(=O)NCc2ccccn2)cc1 (configuration not stated)	-48
COc1ccc(NC(=O)C/C(C)=N/NC(=O)C(=O)NC(C)C)c(OC)c1	-48
O=C(Nc1ccc(C(F)(F)F)cc1)N1C[C@@H]2N[C@H](C1)C2c1ccc(/C=C/c2ccccc2)cc1 (some centres not stated)	-73
C=CCn1c(SCC(=O)NCc2ccccc2)nnc1-c1ccccc1O	-58
O=C(CCC1CCCCC1)NCc1cccs1	-41
Cc1cccc(NC(=O)CCC(=O)N/N=C/c2ccc(O)cc2O)c1	51*
CCOc1ccc(S(=O)(=O)N(C)C)cc1-c1nc2c(C(C)(C)C)nn(C)c2c(=O)[nH]1	-48
O=C(Cn1ncc(Cl)c(Cl)c1=O)c1ccc(Cl)cc1	-85
O=C(C[C@H]1C[C@H]2c3cc(NC(=O)C4CCC4)ccc3O[C@H]2[C@H](CO)O1)NCc1ccc(-c2ccccc2)cc1	-64
C=C(C(=O)c1ccccc1)C(C(=C)C(=O)c1ccccc1)c1ccc(OC)cc1	160*
CC(C)OC(=O)CSc1nc2cccnc2n1-c1ccc(F)cc1	53*
CN1CCN(C(=O)c2sc(=S)n(-c3ccccc3)c2N)CC1	-63
Cc1ccccc1-c1nc(C(=O)NCC2CCCO2)cc2c1[nH]c1ccccc12 (configuration not stated)	61*
CC(C)NC(=O)N(C)C[C@H]1OCCCC[C@@H](C)Oc2ccc(NC(=O)Cc3ccccc3)cc2C(=O)N([C@@H](C)CO)C[C@H]1C	-55
Cc1nc(C(C)N(C)Cc2nc(-c3ccc4c(c3)OCO4)no2)c(C)s1 (configuration not stated)	-97
COc1cccc(C2c3[nH]c4ccccc4c3CCN2Cc2cnc(C)s2)c1OC (configuration not stated)	70*
SMILES	PGC1a Ac signal
Cn1nnnc1SC1CC(=O)N(c2ccccc2)C1=O (configuration not stated)	-44
O=c1[nH]c(=O)c2[nH]c(=S)[nH]c2[nH]1	-60
COc1ccccc1C(=O)Nc1ccc2c(c1)C(=O)N(C)C[C@H](OC)[C@H](C)CN(CC1CC1)[C@@H](C)CO2	-52
Cc1cccc(C(=O)Nc2ccc(C(=O)/C=C/c3cccnc3)cc2)c1	-54
O=C(/C=C/c1ccccc1)CC(O)(c1ccccc1)C(F)(F)F (configuration not stated)	-42
COc1cc(C(C)=O)ccc1OCC(O)CN1CCN(c2ccc(C)c(C)c2)CC1 (configuration not stated)	-40
CN1CCN(/N=C/c2ccc(OCc3ccccc3)cc2)CC1	-41
CSc1n[nH]c(NCc2ccccc2)n1	-42
OC(c1ccccc1)(C1CCCCC1)C(CN1CCOCC1)c1ccccc1 (configuration not stated)	57*
CC1OC(CC(=O)O)CC2=C1C(=O)c1c(O)cccc1C2=O (configuration not stated)	-75
COc1cnc(-c2ccccn2)nc1Sc1ccc(C)cc1	-60
CO[C@H]1CN(C)C(=O)c2ccc(NC(=O)C3CCOCC3)cc2OC[C@@H](C)N(C)C[C@@H]1C	-53
COc1ccccc1N=C1NC(=O)/C(=C/c2ccc(N(C)C)cc2)S1	55*
C[C@@H]1CN([C@H](C)CO)S(=O)(=O)c2ccc(C3=CCCCC3)cc2O[C@H]1CN(C)Cc1ccccc1	-43
Cn1nnnc1Sc1ncnc2scc(-c3cc4ccccc4o3)c12	106*
CCOC(=O)C1(N(CC)CC)Sc2cc(C)ccc2NC1=O (configuration not stated)	84*
O=C(COc1ccccc1)N1CCN=C1SCc1ccccc1	-43
CCOC(=O)c1cnn(-c2ccccc2)c1-n1cccc1C(=O)C(=O)Nc1ccc(F)cc1	78*
COc1ccc2cc3c(N)nn(C(=O)c4ccccc4Cl)c3nc2c1	-42
Cc1cccc(Oc2nccc(C(F)(F)F)c2C(=O)Nc2ccc(F)cc2F)c1	-85
Cc1ccc(NC(=O)COC(=O)COc2ccc(Cl)cc2)c([N+](=O)[O-])c1	-40
O=C(CSc1nnc(-c2ccncc2)n1-c1ccc(Cl)cc1)NCc1cccs1	81*
O=C1N(Cc2ccccc2)Cc2ccccc2[C@@H]2OC(c3ccc(OCCCO)cc3)=N[C@]12Cc1ccccc1	52*
O=C(Nc1cc(S(=O)(=O)N2CCOCC2)ccc1Cl)c1cc([N+](=O)[O-])ccc1Cl	67*
COc1ccc(C2c3c(oc4ccccc4c3=O)C(=O)N2CCN2CCOCC2)cc1OC (configuration not stated)	-46
SMILES	PGC1a Ac signal
CC(C)(C)S(=O)N1Cc2cc(C(=O)NCc3ccc(Oc4ccccc4)cc3)nc(-c3cccc(-c4cc5ccccc5o4)c3)c2[C@H]1CCO (some centres not stated)	62*
CN(Cc1ccccc1)C(=O)c1ccc2c(c1)NC(=O)C(N1CCOCC1)S2 (configuration not stated)	-49
COc1ccccc1-c1ccc2c(c1)O[C@@H](CN(C)Cc1ccc3c(c1)OCO3)[C@@H](C)CN([C@H](C)CO)S2(=O)=O	64*
CCCS(=O)(=O)c1nnnn1-c1cccc(OC)c1	73*
O=C(N/N=C/c1ccc([N+](=O)[O-])o1)c1cc2ccccc2o1	329*
O=Nc1c(-c2c(O)[nH]c3cc(Br)ccc23)[nH]c2ccccc12	258*
CC(C)c1ccc(/C=C2\CC/C(=C\C=N\N(C)C)C2=O)cc1	57*
CCCOc1ccc(/C=C/C(=O)O)cc1OC	-62
COc1ccc2cc3cc(C(=O)NCc4cccs4)oc3nc2c1	70*
CCOc1ccc(NC(=O)c2cccc3c2C(=O)N(CCOC)C3)cc1	94*
C[C@H]1CN([C@@H](C)CO)C(=O)c2cc(NC(=O)Nc3cccc4ccccc34)ccc2O[C@H]1CN(C)S(=O)(=O)c1ccc(Cl)cc1	-41
COc1ccccc1/C=C(/C(=O)OCC(=O)NCc1ccccc1)c1ccccc1	-92
Cc1cccc2cc(CN(Cc3ccc(F)cc3)Cc3nnnn3C3CCCC3)c(=O)[nH]c12	-53
CN(C)CCCNC(=O)CC1C[C@H](C(=O)N2CCCCC2)[C@@]2(CCc3ccccc3)c3[nH]c4ccccc4c3CCN2C1=O (some centres not stated)	99*
CCc1ccc(C(=O)Nc2cccnc2Oc2ccc(Cl)cc2)cc1	-87
FC(F)(F)c1ccc(Cl)c(-n2c(-c3cc(-c4ccco4)[nH]n3)n[nH]c2=S)c1	-43
CC(C)N1CCc2c(sc(NC(=O)C3CCCCC3)c2C(N)=O)C1	-44
OC(c1ccc(Cl)cc1Cl)C(Cc1cccnc1)n1cncn1 (configuration not stated)	59*
